ChEMBL document CHEMBL5058577, “EUbOPEN Chemogenomics Library 2 (Multiplex)” (2022)

System: U2OS
Experiment: Multiplex assay against U2OS
Assay type: toxicity, cell-based
Conditions: human
Summary of the method: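 Live cells were stained at seeding with Hoechst33342, BioTracker Green Microtubule Cytoskeleton Dye, MitoTracker Red and Annexin V Alexa Fluor 680, then imaged on a CQ1 microscope at 37°C and 5% CO2 after compound addition. CellPathfinder machine-learning gating split cells into Hoechst high-intensity objects or normal cells. Normal cells were split into healthy, pyknosed or fragmented nuclei, and pyknosed cells into mitotic or apoptotic. Tubulin, mitochondrial-mass and membrane-permeability phenotypes are per cents of healthy-nucleus cells.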

[1] = 12 h, 1 µM, compound concentration 1 uM, replicate 1
[2] = 12 h, 1 µM, compound concentration 1 uM, replicate 2
[3] = 12 h, 10 µM, compound concentration 10 uM, replicate 1
[4] = 12 h, 10 µM, compound concentration 10 uM, replicate 2
[5] = 24 h, 1 µM, compound concentration 1 uM, replicate 1
[6] = 24 h, 1 µM, compound concentration 1 uM, replicate 2
[7] = 24 h, 10 µM, compound concentration 10 uM, replicate 1
[8] = 24 h, 10 µM, compound concentration 10 uM, replicate 2
[9] = 48 h, 1 µM, compound concentration 1 uM, replicate 1
[10] = 48 h, 1 µM, compound concentration 1 uM, replicate 2
[11] = 48 h, 10 µM, compound concentration 10 uM, replicate 1
[12] = 48 h, 10 µM, compound concentration 10 uM, replicate 2

CC(=O)NCCc1c(Cc2ccccc2)[nH]c2ccccc12 [LUZINDOLE]
Population Apoptotic (%) [1]: 72%
Population Fragmented Nuclei (%) [1]: 25%
Population Healthy Nuclei (%) [1]: 65%
Population Hoechst High Intensity Objects (%) [1]: 3%
Population Membrane Permeable-Phenotype (%) [1]: 3%
Population Mitochondria Different-Phenotype (%) [1]: 4%
Population Mitotic Cells (%) [1]: 27%
Population Normal (%) [1]: 96%
Population Pyknosed Nuclei (%) [1]: 9%
Population Tubulin-Different-Phenotype (%) [1]: 1%
Total Cell Count [1]: 233
Population Apoptotic (%) [2]: 100%
Population Fragmented Nuclei (%) [2]: 19%
Population Healthy Nuclei (%) [2]: 77%
Population Hoechst High Intensity Objects (%) [2]: 2%
Population Membrane Permeable-Phenotype (%) [2]: 6%
Population Mitochondria Different-Phenotype (%) [2]: 2%
Population Mitotic Cells (%) [2]: 0%
Population Normal (%) [2]: 97%
Population Pyknosed Nuclei (%) [2]: 3%
Population Tubulin-Different-Phenotype (%) [2]: 2%
Total Cell Count [2]: 134
Population Apoptotic (%) [3]: 81%
Population Fragmented Nuclei (%) [3]: 26%
Population Healthy Nuclei (%) [3]: 65%
Population Hoechst High Intensity Objects (%) [3]: 2%
Population Membrane Permeable-Phenotype (%) [3]: 8%
Population Mitochondria Different-Phenotype (%) [3]: 3%
Population Mitotic Cells (%) [3]: 18%
Population Normal (%) [3]: 97%
Population Pyknosed Nuclei (%) [3]: 7%
Population Tubulin-Different-Phenotype (%) [3]: 4%
Total Cell Count [3]: 291
Population Apoptotic (%) [4]: 76%
Population Fragmented Nuclei (%) [4]: 13%
Population Healthy Nuclei (%) [4]: 78%
Population Hoechst High Intensity Objects (%) [4]: 1%
Population Membrane Permeable-Phenotype (%) [4]: 5%
Population Mitochondria Different-Phenotype (%) [4]: 2%
Population Mitotic Cells (%) [4]: 23%
Population Normal (%) [4]: 98%
Population Tubulin-Different-Phenotype (%) [4]: 3%
Total Cell Count [4]: 179
Population Apoptotic (%) [5]: 90%
Population Fragmented Nuclei (%) [5]: 19%
Population Healthy Nuclei (%) [5]: 68%
Population Hoechst High Intensity Objects (%) [5]: 4%
Population Membrane Permeable-Phenotype (%) [5]: 2%
Population Mitochondria Different-Phenotype (%) [5]: 3%
Population Mitotic Cells (%) [5]: 10%
Population Normal (%) [5]: 95%
Population Pyknosed Nuclei (%) [5]: 12%
Population Tubulin-Different-Phenotype (%) [5]: 3%
Total Cell Count [5]: 260
Population Apoptotic (%) [6]: 88%
Population Fragmented Nuclei (%) [6]: 18%
Population Healthy Nuclei (%) [6]: 70%
Population Hoechst High Intensity Objects (%) [6]: 0%
Population Membrane Permeable-Phenotype (%) [6]: 5%
Population Mitochondria Different-Phenotype (%) [6]: 1%
Population Mitotic Cells (%) [6]: 11%
Population Normal (%) [6]: 99%
Population Pyknosed Nuclei (%) [6]: 10%
Population Tubulin-Different-Phenotype (%) [6]: 4%
Total Cell Count [6]: 156
Population Apoptotic (%) [7]: 88%
Population Fragmented Nuclei (%) [7]: 25%
Population Healthy Nuclei (%) [7]: 66%
Population Hoechst High Intensity Objects (%) [7]: 2%
Population Membrane Permeable-Phenotype (%) [7]: 6%
Population Mitochondria Different-Phenotype (%) [7]: 3%
Population Mitotic Cells (%) [7]: 12%
Population Normal (%) [7]: 97%
Population Pyknosed Nuclei (%) [7]: 7%
Population Tubulin-Different-Phenotype (%) [7]: 4%
Total Cell Count [7]: 342
Population Apoptotic (%) [8]: 85%
Population Fragmented Nuclei (%) [8]: 11%
Population Healthy Nuclei (%) [8]: 80%
Population Hoechst High Intensity Objects (%) [8]: 0%
Population Mitochondria Different-Phenotype (%) [8]: 1%
Population Mitotic Cells (%) [8]: 15%
Population Normal (%) [8]: 99%
Population Pyknosed Nuclei (%) [8]: 8%
Population Tubulin-Different-Phenotype (%) [8]: 3%
Total Cell Count [8]: 236
Population Apoptotic (%) [9]: 91%
Population Fragmented Nuclei (%) [9]: 16%
Population Healthy Nuclei (%) [9]: 74%
Population Hoechst High Intensity Objects (%) [9]: 2%
Population Membrane Permeable-Phenotype (%) [9]: 3%
Population Mitochondria Different-Phenotype (%) [9]: 2%
Population Mitotic Cells (%) [9]: 8%
Population Normal (%) [9]: 97%
Population Pyknosed Nuclei (%) [9]: 9%
Population Tubulin-Different-Phenotype (%) [9]: 2%
Total Cell Count [9]: 395
Population Apoptotic (%) [10]: 80%
Population Fragmented Nuclei (%) [10]: 11%
Population Healthy Nuclei (%) [10]: 77%
Population Hoechst High Intensity Objects (%) [10]: 1%
Population Membrane Permeable-Phenotype (%) [10]: 8%
Population Mitochondria Different-Phenotype (%) [10]: 1%
Population Mitotic Cells (%) [10]: 20%
Population Normal (%) [10]: 98%
Population Pyknosed Nuclei (%) [10]: 11%
Population Tubulin-Different-Phenotype (%) [10]: 4%
Total Cell Count [10]: 217
Population Apoptotic (%) [11]: 89%
Population Fragmented Nuclei (%) [11]: 21%
Population Healthy Nuclei (%) [11]: 69%
Population Hoechst High Intensity Objects (%) [11]: 2%
Population Membrane Permeable-Phenotype (%) [11]: 6%
Population Mitochondria Different-Phenotype (%) [11]: 3%
Population Mitotic Cells (%) [11]: 10%
Population Normal (%) [11]: 97%
Population Pyknosed Nuclei (%) [11]: 8%
Population Tubulin-Different-Phenotype (%) [11]: 3%
Total Cell Count [11]: 446
Population Apoptotic (%) [12]: 100%
Population Fragmented Nuclei (%) [12]: 11%
Population Healthy Nuclei (%) [12]: 82%
Population Hoechst High Intensity Objects (%) [12]: 1%
Population Membrane Permeable-Phenotype (%) [12]: 5%
Population Mitochondria Different-Phenotype (%) [12]: 2%
Population Mitotic Cells (%) [12]: 0%
Population Normal (%) [12]: 98%
Population Pyknosed Nuclei (%) [12]: 5%
Total Cell Count [12]: 354
